Assay [1] concerns the target T1, Nitric oxide synthase 1 (Homo sapiens, UniProt P29475). Description: Inhibition of recombinant nNOS (unknown origin) assessed as conversion of L-[3H]-arginine to L-[3H]-citrulline at 1 mM after 30 mins. An outline of the steps:
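Recombinant nNOS (21.05 nmol/min/mg) in 25 mM Tris-HCl pH 7.6 with DTT, H4-biopterin, FAD, inosine, BSA, CaCl2, L-arginine and 50 nM L-[3H]-arginine. Compound at 1 mM; 37 °C, 30 min. Stopped with cold HEPES/EGTA/L-citrulline pH 5.5, Dowex-50W (Na+) separation, [3H]-citrulline by scintillation. NADPH-omitted blank subtracted. Mean of three experiments in triplicate.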

Assay [2] has as its target Nitric oxide synthase, inducible (Homo sapiens) (UniProt P35228). Description: Inhibition of recombinant iNOS (unknown origin) assessed as conversion of L-[3H]-arginine to L-[3H]-citrulline at 1 mM after 30 mins. The procedure, abridged: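 Recombinant iNOS was tested with each compound at 1 mM. Activity is expressed relative to control and reported as % inhibition. Each value is the mean of three experiments, each run in triplicate.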

The target in assay [3] is T1, Nitric oxide synthase 1. Description: Inhibition of recombinant nNOS (unknown origin) assessed as conversion of L-[3H]-arginine to L-[3H]-citrulline after 30 mins. An outline of the steps:
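Bredt–Snyder radiometric citrulline assay using recombinant nNOS in 25 mM Tris-HCl pH 7.6 with DTT, H4-biopterin, FAD, inosine, BSA, 0.1 mM CaCl2, L-arginine and 50 nM L-[3H]-arginine. Incubated at 37 °C for 30 min, then Dowex-50W separation and scintillation counting. Blank without NADPH subtracted. IC50 given in mM.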

SMILES strings stand for the structures.

Chain of Nitric oxide synthase, inducible (Homo sapiens) (P35228 whole entry): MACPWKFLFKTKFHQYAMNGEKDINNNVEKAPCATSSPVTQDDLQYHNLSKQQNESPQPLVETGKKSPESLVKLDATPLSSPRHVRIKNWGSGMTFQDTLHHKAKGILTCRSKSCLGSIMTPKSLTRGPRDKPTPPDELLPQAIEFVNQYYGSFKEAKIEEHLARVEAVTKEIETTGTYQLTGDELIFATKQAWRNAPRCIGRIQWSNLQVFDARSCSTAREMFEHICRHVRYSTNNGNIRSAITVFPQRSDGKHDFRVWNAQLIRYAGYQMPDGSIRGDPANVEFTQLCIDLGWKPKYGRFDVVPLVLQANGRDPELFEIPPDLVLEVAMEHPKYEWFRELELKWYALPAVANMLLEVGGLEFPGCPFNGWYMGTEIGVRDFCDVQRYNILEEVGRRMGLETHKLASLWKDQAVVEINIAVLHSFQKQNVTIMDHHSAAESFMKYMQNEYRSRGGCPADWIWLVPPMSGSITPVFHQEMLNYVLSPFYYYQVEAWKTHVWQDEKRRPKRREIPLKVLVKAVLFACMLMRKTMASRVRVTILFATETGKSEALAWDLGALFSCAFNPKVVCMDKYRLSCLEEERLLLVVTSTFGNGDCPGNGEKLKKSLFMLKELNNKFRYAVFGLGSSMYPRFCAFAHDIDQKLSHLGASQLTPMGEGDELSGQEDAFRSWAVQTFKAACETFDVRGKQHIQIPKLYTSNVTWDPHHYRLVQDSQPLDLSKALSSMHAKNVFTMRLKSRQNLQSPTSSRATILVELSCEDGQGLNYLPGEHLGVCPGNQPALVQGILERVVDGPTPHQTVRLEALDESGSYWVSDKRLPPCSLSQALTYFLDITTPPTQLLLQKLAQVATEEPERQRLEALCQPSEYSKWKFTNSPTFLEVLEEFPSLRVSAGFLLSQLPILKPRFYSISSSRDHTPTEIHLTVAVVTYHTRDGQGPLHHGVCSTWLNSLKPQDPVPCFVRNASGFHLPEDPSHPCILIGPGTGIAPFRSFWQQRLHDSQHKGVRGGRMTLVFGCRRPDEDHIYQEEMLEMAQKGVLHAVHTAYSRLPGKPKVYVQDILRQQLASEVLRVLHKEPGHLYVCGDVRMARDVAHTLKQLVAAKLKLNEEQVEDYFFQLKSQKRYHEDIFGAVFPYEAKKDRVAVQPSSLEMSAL
T1 sequence (P29475 whole entry): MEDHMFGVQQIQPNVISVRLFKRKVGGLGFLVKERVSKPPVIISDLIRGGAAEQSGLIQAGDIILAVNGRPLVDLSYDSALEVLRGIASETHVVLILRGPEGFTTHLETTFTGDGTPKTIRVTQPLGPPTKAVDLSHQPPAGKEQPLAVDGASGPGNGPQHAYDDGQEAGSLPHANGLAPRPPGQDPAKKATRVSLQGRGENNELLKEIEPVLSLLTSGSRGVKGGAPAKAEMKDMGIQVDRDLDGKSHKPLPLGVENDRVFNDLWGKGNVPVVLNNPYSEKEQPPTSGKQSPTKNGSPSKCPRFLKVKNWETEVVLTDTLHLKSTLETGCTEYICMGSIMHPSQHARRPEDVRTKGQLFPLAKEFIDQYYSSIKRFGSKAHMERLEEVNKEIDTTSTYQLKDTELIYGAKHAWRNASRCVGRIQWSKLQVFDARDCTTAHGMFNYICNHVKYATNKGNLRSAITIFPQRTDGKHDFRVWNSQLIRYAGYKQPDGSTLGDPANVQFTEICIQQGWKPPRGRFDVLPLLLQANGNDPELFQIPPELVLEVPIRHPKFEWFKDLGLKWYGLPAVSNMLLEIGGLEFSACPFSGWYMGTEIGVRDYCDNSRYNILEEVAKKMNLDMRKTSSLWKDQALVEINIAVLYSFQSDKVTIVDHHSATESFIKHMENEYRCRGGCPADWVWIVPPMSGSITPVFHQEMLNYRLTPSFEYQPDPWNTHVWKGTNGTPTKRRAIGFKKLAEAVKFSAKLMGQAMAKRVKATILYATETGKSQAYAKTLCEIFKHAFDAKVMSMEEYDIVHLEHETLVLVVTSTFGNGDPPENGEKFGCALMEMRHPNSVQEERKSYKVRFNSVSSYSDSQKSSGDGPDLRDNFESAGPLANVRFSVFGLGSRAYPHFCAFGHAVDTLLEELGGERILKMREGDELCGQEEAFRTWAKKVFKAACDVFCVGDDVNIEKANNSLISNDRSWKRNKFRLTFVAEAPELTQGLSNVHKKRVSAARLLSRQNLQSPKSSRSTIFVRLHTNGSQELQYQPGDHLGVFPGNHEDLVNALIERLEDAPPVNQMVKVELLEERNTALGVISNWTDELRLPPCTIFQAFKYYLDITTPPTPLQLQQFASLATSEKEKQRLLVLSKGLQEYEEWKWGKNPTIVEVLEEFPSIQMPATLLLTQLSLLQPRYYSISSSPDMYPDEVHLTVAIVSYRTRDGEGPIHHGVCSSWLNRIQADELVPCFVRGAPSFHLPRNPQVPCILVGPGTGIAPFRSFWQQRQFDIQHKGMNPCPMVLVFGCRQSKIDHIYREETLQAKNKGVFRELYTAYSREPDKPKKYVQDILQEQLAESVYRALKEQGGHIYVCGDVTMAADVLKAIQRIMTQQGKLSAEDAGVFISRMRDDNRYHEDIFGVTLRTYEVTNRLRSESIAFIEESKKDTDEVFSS

`COc1ccc(N)c(C2=NN(C(=O)CCc3ccccc3)CC2)c1`: the inhibition (commonly the share of the control response that was lost under treatment) amounted to 25.9% on Nitric oxide synthase 1 [1] and 21.2% in assay [2].

In the case of `Nc1ccccc1C1=NN(C(=O)C2CC2)CC1`, the results for the inhibition (at Nitric oxide synthase 1 [1]; in assay [2]) were 38.8% and 14.8%, respectively.

With `COc1cc(N)c(C2=NN(C(=O)c3ccccc3)CC2)c(OC)c1OC`, the IC50 (usually the concentration needed to halve the response being measured) on Nitric oxide synthase 1 [3] was 530 µM. For the same compound, the inhibition on Nitric oxide synthase 1 [1] is 62.9%; in assay [2] it was 8.14%.

With `Nc1ccc(Cl)cc1C1=NN(C(=O)C2CC2)CC1`, the inhibition at Nitric oxide synthase 1 [1] was determined as 70.2%; in assay [2] it was 18.9%.

For `Nc1ccc(Cl)cc1C1=NN(C(=O)c2ccccc2)CC1`, the inhibition on Nitric oxide synthase 1 [1] turned out to be 61.1%; in assay [2] it was 17%.

In the case of `Nc1ccc(Cl)cc1C1=NN(C(=O)Cc2ccccc2)CC1`, the inhibition stood at 18.2% at Nitric oxide synthase 1 [1] and 34.6% in assay [2].

As for `COc1ccc(N)c(C2=NN(C(=O)C3CCCCC3)CC2)c1`, the inhibition stood at 62.2% on Nitric oxide synthase 1 [1] and 13.2% in assay [2].

`CCCC(=O)N1CCC(c2cc(OC)ccc2N)=N1`: the inhibition on Nitric oxide synthase 1 [1] stood at 34.7%; in assay [2], 13.1%.

Turning to `Nc1ccccc1C1=NN(C(=O)c2ccccc2)CC1`, the figures for the inhibition (at Nitric oxide synthase 1 [1]; in assay [2]) were 57% and 8.7%, respectively.

On to `CCCCC(=O)N1CCC(c2cc(OC)ccc2N)=N1`, for which the inhibition was found to be 49.8% on Nitric oxide synthase 1 [1] and 0.18% in assay [2].

With `COc1cc(N)c(C2=NN(C(=O)CCc3ccccc3)CC2)cc1OC`, the half-inhibitory concentration (IC50) at Nitric oxide synthase 1 [3] was 880 µM. The inhibition on Nitric oxide synthase 1 [1] was determined as 55.3%; in assay [2], 23.7%.

For `Nc1cc(Cl)c(Cl)cc1C1=NN(C(=O)CCc2ccccc2)CC1`, the inhibition at Nitric oxide synthase 1 [1] is 2.97%; in assay [2] it was 50.2%.

Turning to `COc1cc(N)c(C2=NN(C(=O)Cc3ccccc3)CC2)cc1OC`, the inhibition was 35.1% at Nitric oxide synthase 1 [1] and 21% in assay [2].

Take `COc1cc(N)c(C2=NN(C(=O)C3CC3)CC2)c(OC)c1OC`: the inhibition at Nitric oxide synthase 1 [1] stood at 0.05%; in assay [2], 30.1%.

On to `COc1ccc(N)c(C2=NN(C(C)=O)CC2)c1`, for which the values for the inhibition (at Nitric oxide synthase 1 [1]; in assay [2]) were 38% and 20.4%, respectively.

As to `COc1ccc(N)c(C2=NN(C(=O)C3CCCC3)CC2)c1`, the inhibition at Nitric oxide synthase 1 [1] worked out at 49.9%; in assay [2] it was 1.85%.

As to `CCC(=O)N1CCC(c2cc(OC)ccc2N)=N1`, the figures for the inhibition (on Nitric oxide synthase 1 [1]; in assay [2]) were 53.3% and 20.4%, respectively.

On to `Nc1cc(Cl)c(Cl)cc1C1=NN(C(=O)c2ccccc2)CC1`, for which the inhibition was 0.62% at Nitric oxide synthase 1 [1] and 36.1% in assay [2].

Take `CCCC(=O)N1CCC(c2cc(Cl)ccc2N)=N1`: the inhibition on Nitric oxide synthase 1 [1] was determined as 34.4%; in assay [2], 0.29%.

Take `CCCC(=O)N1CCC(c2ccccc2N)=N1`: on Nitric oxide synthase 1 [1], the inhibition is 52.4%.

For `CC(=O)N1CCC(c2cc(Cl)ccc2N)=N1`, the inhibition on Nitric oxide synthase 1 [1] was found to be 47.6%; in assay [2] it was 1.03%.

On to `Nc1ccc(Cl)cc1C1=NN(C(=O)CCc2ccccc2)CC1`, for which the inhibition at Nitric oxide synthase 1 [1] stood at 32.4%; in assay [2], 31.4%.

With `COc1ccc(N)c(C2=NN(C(=O)C3CC3)CC2)c1`, the inhibition is 62.2% on Nitric oxide synthase 1 [1] and 19.9% in assay [2].

Consider `COc1ccc(N)c(C2=NN(C(=O)c3ccccc3)CC2)c1`, for which the inhibition on Nitric oxide synthase 1 [1] amounted to 58.9%; in assay [2], 12.2%.

On to `Nc1cc(Cl)c(Cl)cc1C1=NN(C(=O)Cc2ccccc2)CC1`, for which the inhibition at Nitric oxide synthase 1 [1] worked out at 21.6%; in assay [2], 49.2%.

Take `CCC(=O)N1CCC(c2cc(Cl)ccc2N)=N1`: the inhibition on Nitric oxide synthase 1 [1] was 46.1%; in assay [2], 13.7%.

As to `COc1cc(N)c(C2=NN(C(=O)Cc3ccccc3)CC2)c(OC)c1OC`, the values for the inhibition (on Nitric oxide synthase 1 [1]; in assay [2]) were 48.4% and 23.4%, respectively.

Consider `CC(=O)N1CCC(c2ccccc2N)=N1`, for which the figures for the inhibition (at Nitric oxide synthase 1 [1]; in assay [2]) were 33.7% and 7.73%, respectively.

As for `Nc1ccccc1C1=NN(C(=O)CCc2ccccc2)CC1`, the inhibition at Nitric oxide synthase 1 [1] was found to be 7.36%; in assay [2], 5.64%.

`COc1cc(N)c(C2=NN(C(=O)CCc3ccccc3)CC2)c(OC)c1OC`: the IC50 at Nitric oxide synthase 1 [3] was 400 µM. The inhibition on Nitric oxide synthase 1 [1] amounted to 82.5%; in assay [2] it was 18.3%.

For `COc1cc(N)c(C2=NN(C(=O)C3CC3)CC2)cc1OC`, the inhibition was found to be 19.6% at Nitric oxide synthase 1 [1] and 25.2% in assay [2].

In the case of `Nc1ccccc1C1=NN(C(=O)Cc2ccccc2)CC1`, the inhibition was found to be 2.68% on Nitric oxide synthase 1 [1] and 2.31% in assay [2].

`COc1cc(N)c(C2=NN(C(=O)c3ccccc3)CC2)cc1OC`: the inhibition at Nitric oxide synthase 1 [1] was 25.1%; in assay [2] it was 28.9%.

For `CCC(=O)N1CCC(c2ccccc2N)=N1`, the inhibition at Nitric oxide synthase 1 [1] worked out at 36.5%; in assay [2], 6.88%.

With `COc1ccc(N)c(C2=NN(C(=O)Cc3ccccc3)CC2)c1`, the values for the inhibition (at Nitric oxide synthase 1 [1]; in assay [2]) were 0.03% and 15%, respectively.

Turning to `Nc1cc(Cl)c(Cl)cc1C1=NN(C(=O)C2CC2)CC1`, the inhibition was determined as 50.5% on Nitric oxide synthase 1 [1] and 15.5% in assay [2].

Take `COc1ccc(N)c(C2=NN(C(=O)C3CCC3)CC2)c1`: the inhibition was 38.3% on Nitric oxide synthase 1 [1] and 1.91% in assay [2].

The record behind these values is ChEMBL document CHEMBL2396629, “Synthesis and biological evaluation of 4,5-dihydro-1H-pyrazole derivatives as potential nNOS/iNOS selective inhibitors. Part 2: Influence of diverse substituents in both the phenyl moiety and the acyl group” (Bioorg Med Chem, 2013).
